Measurements taken from ChEMBL document CHEMBL1156017, “alpha-Tocopheryl succinate as a scaffold to develop potent inhibitors of breast cancer cell adhesion” (J Med Chem, 2009).
Active and inactive are the calls of the source. No cut-off for these calls is given here.

Assays:
4T1 [1] = assay: Inhibition of mouse 4T1 cells adhesion to gelatinous matrix protein-coated surface after 60 mins by ELISA; format: functional, cell-based; settings: for IC50: 4T1, 1 h
MCF7 [2] = assay: Inhibition of human MCF7 cells adhesion to gelatinous matrix protein-coated surface after 60 mins by ELISA; format: functional, cell-based
Summary of the method: (§1)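 Wells coated with 12% (v/v) Matrigel for 1 h at 37°C, washed with 0.1% BSA RPMI, then blocked 60 min with 0.5% BSA RPMI. Cells pretreated with agents for 60 min at 37°C, then seeded at 2 × 10^4/well and allowed to adhere 30 min. Washed, formalin fixed, crystal violet stained, solubilized in 2% SDS, absorbance at 570 nm. Ratios compare IC50 values across cell lines.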

SK-BR-3 [3] = assay: Inhibition of human SK-BR-3 cells adhesion to gelatinous matrix protein-coated surface after 60 mins by ELISA; format: functional, cell-based; summary of the method: as §1
4T1 [4] = assay: Cytotoxicity against mouse 4T1 cells after 24 hrs by MTT assay; format: cell-based; settings: for IC50: Mus musculus, 4T1, 24 h; for Activity: mouse, 4t1, 24 h
Summary of the method: (§2)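 MTT viability, six replicates. Cells seeded at 6000 per well in 10% FBS RPMI 1640 for 24 h, then exposed to agents at the indicated concentrations in 2% FBS RPMI 1640. DMSO-matched vehicle controls. MTT at 0.5 mg/ml in 10% FBS medium for 2 h at 37°C. Formazan dissolved in DMSO, A570 read.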

[5] = Cytotoxicity against human MCF10A cells after 24 hrs by MTT assay; format: cell-based, MCF-10A; settings: for Activity: human, mcf-10a; for IC50: Homo sapiens, MCF-10A; summary of the method: as §2
4T1 [6] = assay: Inhibition of mouse 4T1 cells metastasis at 5 uM after 30 mins by Boyden chamber assay; format: functional, cell-based
Summary of the method: (§3)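 Transwell migration (12-μm pore). 5 × 10^4 cells in 0.2% FBS RPMI with agent in the upper insert for 30 min at 37°C, then moved to a well with 10% FBS RPMI for 24 h. Crystal violet stained. Migrated and non-migrated cells eluted with methanol separately, A570 read. % migration computed after background subtraction, expressed relative to vehicle (100%).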

[7] = molecular target: Focal adhesion kinase 1 (Mus musculus) (UniProt P34152); assay: Induction of FAK degradation in mouse 4T1 cells at 5 uM after 1 hr by Western blotting; format: cell-based
Focal adhesion kinase 1 (Mus musculus), sequence (P34152 whole entry): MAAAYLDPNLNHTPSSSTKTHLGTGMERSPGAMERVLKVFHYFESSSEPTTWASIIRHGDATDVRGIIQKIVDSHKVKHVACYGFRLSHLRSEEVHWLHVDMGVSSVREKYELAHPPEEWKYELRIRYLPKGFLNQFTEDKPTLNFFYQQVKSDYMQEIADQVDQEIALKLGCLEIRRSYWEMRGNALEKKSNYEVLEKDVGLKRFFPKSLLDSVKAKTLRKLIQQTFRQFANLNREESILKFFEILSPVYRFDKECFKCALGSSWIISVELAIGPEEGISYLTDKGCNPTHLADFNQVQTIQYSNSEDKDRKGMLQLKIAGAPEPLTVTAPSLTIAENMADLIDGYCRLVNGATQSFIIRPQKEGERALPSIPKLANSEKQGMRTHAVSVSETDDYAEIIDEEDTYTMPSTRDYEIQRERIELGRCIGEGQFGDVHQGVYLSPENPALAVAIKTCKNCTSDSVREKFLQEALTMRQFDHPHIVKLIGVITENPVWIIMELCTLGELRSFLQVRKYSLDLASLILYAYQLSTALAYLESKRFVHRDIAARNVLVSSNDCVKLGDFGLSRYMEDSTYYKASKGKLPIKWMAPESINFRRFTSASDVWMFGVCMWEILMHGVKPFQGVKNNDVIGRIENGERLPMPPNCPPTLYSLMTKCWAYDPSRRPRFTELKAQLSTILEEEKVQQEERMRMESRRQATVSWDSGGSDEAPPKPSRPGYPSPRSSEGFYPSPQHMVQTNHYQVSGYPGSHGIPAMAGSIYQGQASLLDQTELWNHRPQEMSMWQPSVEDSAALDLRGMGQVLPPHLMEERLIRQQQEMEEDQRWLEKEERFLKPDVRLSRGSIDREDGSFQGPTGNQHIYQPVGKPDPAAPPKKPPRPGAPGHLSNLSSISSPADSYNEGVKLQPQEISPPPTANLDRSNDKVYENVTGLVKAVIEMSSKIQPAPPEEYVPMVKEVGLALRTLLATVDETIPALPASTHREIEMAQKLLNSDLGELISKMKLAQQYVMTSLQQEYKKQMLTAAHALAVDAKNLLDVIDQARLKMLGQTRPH

4T1 [8] = assay: Effect on actin cytoskeletal structure in mouse 4T1 cells assessed as rapid dissolution of actin stress fibers at 10 uM after 4 hrs by immunocytochemistry; format: functional, cell-based
4T1 [9] = assay: Effect on actin cytoskeletal structure in mouse 4T1 cells assessed as impairment of lamellipodia formation at 10 uM after 4 hrs by immunocytochemistry; format: functional, cell-based
4T1 [10] = assay: Effect on actin cytoskeletal structure in mouse 4T1 cells assessed as rapid dissolution of F-actin fiber-associated reduction in fluorescent intensity at 10 uM after 4 hrs by immunocytochemistry relative to DMSO; format: functional; parameters: scale not given: the % may be the effect or the level left
4T1 [11] = assay: Effect on actin cytoskeletal structure in mouse 4T1 cells assessed as increase in accumulation of small vesicles surrounding nucleus and endoplasmic reticulum at 10 uM after 4 hrs by immunocytochemistry relative to DMSO; format: functional, cell-based
4T1 [12] = assay: Effect on actin cytoskeletal structure in mouse 4T1 cells assessed as rapid loss of F-actin fiber-associated detachment from neighbouring cells at 5 uM after 4 hrs by immunocytochemistry; format: functional, cell-based
MCF7 [13] = assay: Ratio of IC50 for inhibition of human MCF7 cells adhesion to gelatinous matrix protein-coated surface to IC50 for mouse 4T1 cells adhesion to gelatinous matrix protein-coated surface; format: functional; summary of the method: as §1
SK-BR-3 [14] = assay: Ratio of IC50 for inhibition of human SK-BR-3 cells adhesion to gelatinous matrix protein-coated surface to IC50 for mouse 4T1 cells adhesion to gelatinous matrix protein-coated surface; format: functional; summary of the method: as §1
4T1 [15] = assay: Inhibition of mouse 4T1 cells adhesion to collagen 4 at 0.5 to => 1 uM after 60 mins by ELISA; format: functional, cell-based
Summary of the method: (§4)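 Wells coated 1 h at 37°C with 2 μg/ml vitronectin or 10 μg/ml collagen IV, fibronectin or laminin. Washed with 0.1% BSA RPMI, blocked 60 min with 0.5% BSA RPMI. 4T1 cells pretreated with agents for 60 min at 37°C, then 2 × 10^4 cells/well allowed to adhere 30 min. Nonadherent cells washed off. Formalin fixed, 0.5% crystal violet stained, dissolved in 2% SDS, A570 read.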

4T1 [16] = assay: Inhibition of mouse 4T1 cells adhesion to fibronectin at 0.5 to => 1 uM after 60 mins by ELISA; format: functional, cell-based; summary of the method: as §4
4T1 [17] = assay: Inhibition of mouse 4T1 cells adhesion to laminin at 0.5 to => 1 uM after 60 mins by ELISA; format: functional, cell-based; summary of the method: as §4
4T1 [18] = assay: Inhibition of mouse 4T1 cells adhesion to vitronectin at 0.5 to => 1 uM after 60 mins by ELISA; format: functional, cell-based; summary of the method: as §4
4T1 [19] = assay: Inhibition of mouse 4T1 cells adhesion to collagen 4 at after 60 mins by ELISA; format: functional, cell-based; summary of the method: as §4
4T1 [20] = assay: Inhibition of mouse 4T1 cells adhesion to fibronectin at after 60 mins by ELISA; format: functional, cell-based; summary of the method: as §4
4T1 [21] = assay: Inhibition of mouse 4T1 cells adhesion to laminin at after 60 mins by ELISA; format: functional, cell-based; summary of the method: as §4
4T1 [22] = assay: Inhibition of mouse 4T1 cells adhesion to vitronectin at after 60 mins by ELISA; format: functional, cell-based; summary of the method: as §4
4T1 [23] = assay: Effect on actin cytoskeletal structure in mouse 4T1 cells assessed as rapid dissolution of actin stress fibers at 5 uM after 4 hrs by immunocytochemistry; format: functional, cell-based
4T1 [24] = assay: Effect on actin cytoskeletal structure in mouse 4T1 cells assessed as impairment of lamellipodia formation at 5 uM after 4 hrs by immunocytochemistry; format: functional, cell-based
4T1 [25] = assay: Effect on actin cytoskeletal structure in mouse 4T1 cells assessed as rapid dissolution of F-actin fiber-associated reduction in fluorescent intensity at 5 uM after 4 hrs by immunocytochemistry relative to DMSO; format: functional; parameters: scale not given: the % may be the effect or the level left
4T1 [26] = assay: Effect on actin cytoskeletal structure in mouse 4T1 cells assessed as increase in accumulation of small vesicles surrounding nucleus and endoplasmic reticulum at 5 uM after 4 hrs by immunocytochemistry relative to DMSO; format: functional, cell-based
[27] = molecular target: Focal adhesion kinase 1 (Mus musculus) (UniProt P34152); assay: Induction of FAK degradation in mouse 4T1 cells at 5 uM after 1 hr by Western blotting
4T1 [28] = assay: Effect on actin cytoskeletal structure in mouse 4T1 cells assessed as rapid loss of F-actin fiber-associated detachment from neighbouring cells at 10 uM after 4 hrs by immunocytochemistry; format: functional, cell-based
4T1 [29] = assay: Inhibition of mouse 4T1 cells adhesion to gelatinous matrix protein-coated surface at 10 uM after 60 mins by ELISA; format: functional; settings: 4T1, 1 h
MCF7 [30] = assay: Inhibition of human MCF7 cells adhesion to gelatinous matrix protein-coated surface at 100 uM after 60 mins by ELISA; format: functional, cell-based; summary of the method: as §1
SK-BR-3 [31] = assay: Inhibition of human SK-BR-3 cells adhesion to gelatinous matrix protein-coated surface at 100 uM after 60 mins by ELISA; format: functional, cell-based; summary of the method: as §1
4T1 [32] = assay: Inhibition of mouse 4T1 cells adhesion to collagen 4 at 5 to 100 uM after 60 mins by ELISA; format: functional, cell-based; summary of the method: as §4
4T1 [33] = assay: Inhibition of mouse 4T1 cells adhesion to fibronectin at 5 to 100 uM after 60 mins by ELISA; format: functional, cell-based; summary of the method: as §4
4T1 [34] = assay: Inhibition of mouse 4T1 cells adhesion to laminin at 5 to 100 uM after 60 mins by ELISA; format: functional, cell-based; summary of the method: as §4
4T1 [35] = assay: Inhibition of mouse 4T1 cells adhesion to vitronectin at 5 to 100 uM after 60 mins by ELISA; format: functional, cell-based; summary of the method: as §4
4T1 [36] = assay: Inhibition of mouse 4T1 cells metastasis at 50 uM after 30 mins by Boyden chamber assay; format: functional, cell-based; summary of the method: as §3
4T1 [37] = assay: Effect on actin cytoskeletal structure in mouse 4T1 cells assessed as rapid dissolution of actin stress fibers at 50 uM after 4 hrs by immunocytochemistry; format: functional, cell-based

Structure (SMILES)	inhibition (4T1 [1])	IC50 (4T1 [1]) [µM]	inhibition (MCF7 [2])	inhibition (SK-BR-3 [3])	IC50 (4T1 [4]) [µM]	Activity (4T1 [4])	Activity [5]	inhibition (4T1 [6])	Activity [7]	IC50 [5] [µM]	also measured
Cc1c(C)c2c(c(C)c1OC(=O)CCC(=O)O)CC[C@](C)(CCCC(C)CCCC(C)C)O2 (stereo partly drawn)	Dose-dependent effect	2.5	Dose-dependent effect	Dose-dependent effect	> 10	Dose-dependent effect	Dose-dependent effect	inactive	inactive	–	–
Cc1c(C)c2c(c(C)c1OC(=O)CCC(=O)O)CC[C@](C)(/C=C/CC(C)CCCC(C)C)O2 (stereo partly drawn)	Dose-dependent effect	1.3	Dose-dependent effect	Dose-dependent effect	> 10	Dose-dependent effect	Dose-dependent effect	Active	Active	23	–
Cc1c(C)c2c(c(C)c1OCC(=O)O)CC[C@](C)(CCCC(C)CCCC(C)C)O2 (stereo partly drawn)	Dose-dependent effect	2	Dose-dependent effect	Dose-dependent effect	> 10	Dose-dependent effect	Dose-dependent effect	Active	Active	–	Activity (4T1 [8]): Active; Activity (4T1 [9]): Active; Activity (4T1 [10]): 70%; Activity (4T1 [11]): Active
Cc1c(C)c2c(c(C)c1OCC(=O)O)CC[C@](C)(/C=C/CC(C)CCCC(C)C)O2 (stereo partly drawn)	Dose-dependent effect	0.6	Dose-dependent effect	Dose-dependent effect	> 10	Dose-dependent effect	Dose-dependent effect	Active	–	23	Activity (4T1 [12]): Active; IC50 (MCF7 [2]; MCF7, 1 h): 2 µM; IC50 (SK-BR-3 [3]; SK-BR-3, 1 h): 2 µM; Ratio IC50 (MCF7 [13]): 3.3; Ratio IC50 (SK-BR-3 [14]): 3.3; inhibition (4T1 [15]): Active; inhibition (4T1 [16]): Active; inhibition (4T1 [17]): Active; inhibition (4T1 [18]): Active; inhibition (4T1 [19]): Dose-dependent effect; inhibition (4T1 [20]): Dose-dependent effect; inhibition (4T1 [21]): Dose-dependent effect; inhibition (4T1 [22]): Dose-dependent effect; Activity (4T1 [23]): Active; Activity (4T1 [24]): Active; Activity (4T1 [25]): 84%; Activity (4T1 [26]): Active; Activity [27]: Active
Cc1c(C)c2c(c(C)c1OC(=O)CCC(=O)O)CC[C@@](C)(CCC[C@H](C)CCC[C@H](C)CCCC(C)C)O2 [(+)-ALPHA-TOCOPHERYL SUCCINATE]	Dose-dependent effect	10	–	Dose-dependent effect	–	–	–	–	inactive	–	Activity (4T1 [28]): inactive; inhibition at 10 µM (4T1 [29]): 50%; inhibition (MCF7 [30]): inactive; inhibition (SK-BR-3 [31]): inactive; inhibition (4T1 [32]): Active; inhibition (4T1 [33]): Active; inhibition (4T1 [34]): Active; inhibition (4T1 [35]): Active; inhibition (4T1 [36]): inactive; Activity (4T1 [37]): inactive
